Source: ChEMBL document CHEMBL1149447, “Synthesis of 2,5-thiazole butanoic acids as potent and selective alpha(v)beta3 integrin receptor antagonists with improved oral pharmacokinetic properties” (Bioorg Med Chem Lett, 2006)

How the values were obtained:
Integrin alpha-V/beta-3 = Integrin alpha-V/beta-3 (Homo sapiens, UniProt P05106+P06756); experiment: Inhibition of Integrin alphaV Beta3 receptor by solid-phase receptor binding assay; format: protein-complex assay
[1] = Volume of distribution in rat; format: ADME, organism-based; details: in vivo, read-out: Vdss
Procedure, shortened: (§1)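 Rats were given the compound both orally and intravenously. Oral and IV AUC are each normalized to dose (µg h/ml per mg/kg). The same rat study also reports oral bioavailability (%F), half-life (h), Cmax (µg/mL), clearance (mL/min/kg) and terminal volume Vz (mL/kg).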

[2] = biological target: Integrin alpha-IIb/beta-3 (Homo sapiens, UniProt P05106+P08514); experiment: Inhibition of Integrin alphaIIb Beta3 receptor by solid-phase receptor binding assay; format: protein-complex assay
Sequence of Integrin alpha-IIb/beta-3 (P05106 27-788 limits assumed): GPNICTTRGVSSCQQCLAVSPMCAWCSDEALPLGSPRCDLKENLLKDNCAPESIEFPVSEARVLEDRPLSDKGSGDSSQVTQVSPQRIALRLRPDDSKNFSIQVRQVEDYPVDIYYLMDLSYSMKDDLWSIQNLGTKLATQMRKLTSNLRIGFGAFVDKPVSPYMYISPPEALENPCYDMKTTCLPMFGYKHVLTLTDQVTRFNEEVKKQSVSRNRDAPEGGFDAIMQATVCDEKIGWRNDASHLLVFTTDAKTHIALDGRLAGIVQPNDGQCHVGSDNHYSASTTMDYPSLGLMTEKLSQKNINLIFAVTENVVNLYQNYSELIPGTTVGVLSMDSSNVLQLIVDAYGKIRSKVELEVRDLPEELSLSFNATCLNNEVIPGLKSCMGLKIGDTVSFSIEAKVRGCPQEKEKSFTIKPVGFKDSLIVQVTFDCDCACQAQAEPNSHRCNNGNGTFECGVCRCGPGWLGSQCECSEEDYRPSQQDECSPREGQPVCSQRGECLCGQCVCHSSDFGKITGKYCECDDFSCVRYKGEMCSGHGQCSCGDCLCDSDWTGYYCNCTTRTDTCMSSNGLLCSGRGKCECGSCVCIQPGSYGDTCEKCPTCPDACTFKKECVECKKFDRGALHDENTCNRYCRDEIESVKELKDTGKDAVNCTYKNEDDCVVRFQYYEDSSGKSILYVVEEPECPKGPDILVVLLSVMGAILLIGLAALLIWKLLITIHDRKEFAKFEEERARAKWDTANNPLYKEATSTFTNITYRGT
Sequence of Integrin alpha-IIb/beta-3 (P08514 32-887 limits assumed): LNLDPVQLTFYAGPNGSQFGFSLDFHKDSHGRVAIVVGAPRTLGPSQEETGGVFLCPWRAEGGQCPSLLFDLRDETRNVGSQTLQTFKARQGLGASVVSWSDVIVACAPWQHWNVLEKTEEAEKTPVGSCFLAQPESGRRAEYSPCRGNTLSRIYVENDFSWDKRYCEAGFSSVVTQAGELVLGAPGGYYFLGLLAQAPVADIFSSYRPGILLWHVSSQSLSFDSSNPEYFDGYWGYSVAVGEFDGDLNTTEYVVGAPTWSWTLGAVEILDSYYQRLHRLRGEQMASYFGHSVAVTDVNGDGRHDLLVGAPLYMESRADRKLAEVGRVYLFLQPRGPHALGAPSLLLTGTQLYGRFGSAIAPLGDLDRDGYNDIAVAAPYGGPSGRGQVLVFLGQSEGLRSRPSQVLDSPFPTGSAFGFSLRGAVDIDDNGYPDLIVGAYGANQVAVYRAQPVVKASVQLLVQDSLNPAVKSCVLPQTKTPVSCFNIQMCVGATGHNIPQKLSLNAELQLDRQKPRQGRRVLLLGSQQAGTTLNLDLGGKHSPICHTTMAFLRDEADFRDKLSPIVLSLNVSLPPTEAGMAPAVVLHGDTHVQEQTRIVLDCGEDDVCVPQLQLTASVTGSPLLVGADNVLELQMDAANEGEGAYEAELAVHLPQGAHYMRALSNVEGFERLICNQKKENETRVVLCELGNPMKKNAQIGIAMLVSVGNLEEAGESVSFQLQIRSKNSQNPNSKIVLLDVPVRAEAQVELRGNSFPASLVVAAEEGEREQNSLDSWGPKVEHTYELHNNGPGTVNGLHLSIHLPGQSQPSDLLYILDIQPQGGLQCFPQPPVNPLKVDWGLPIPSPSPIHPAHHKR
Sequence of Integrin alpha-IIb/beta-3 (P08514 891-1039 limits assumed): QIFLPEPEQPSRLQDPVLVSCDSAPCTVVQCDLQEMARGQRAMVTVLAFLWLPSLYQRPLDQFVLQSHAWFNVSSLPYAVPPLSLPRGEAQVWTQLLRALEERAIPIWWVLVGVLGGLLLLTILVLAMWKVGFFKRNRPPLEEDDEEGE

Integrin alpha-V/beta-6 = Integrin alpha-V/beta-6 (Homo sapiens, UniProt P06756+P18564); experiment: Inhibition of Integrin alphaV Beta6 receptor in HT29 cells by solid-phase receptor binding assay; format: cell-based, HT-29
Sequence of Integrin alpha-V/beta-6 (P06756 31-889 limits assumed): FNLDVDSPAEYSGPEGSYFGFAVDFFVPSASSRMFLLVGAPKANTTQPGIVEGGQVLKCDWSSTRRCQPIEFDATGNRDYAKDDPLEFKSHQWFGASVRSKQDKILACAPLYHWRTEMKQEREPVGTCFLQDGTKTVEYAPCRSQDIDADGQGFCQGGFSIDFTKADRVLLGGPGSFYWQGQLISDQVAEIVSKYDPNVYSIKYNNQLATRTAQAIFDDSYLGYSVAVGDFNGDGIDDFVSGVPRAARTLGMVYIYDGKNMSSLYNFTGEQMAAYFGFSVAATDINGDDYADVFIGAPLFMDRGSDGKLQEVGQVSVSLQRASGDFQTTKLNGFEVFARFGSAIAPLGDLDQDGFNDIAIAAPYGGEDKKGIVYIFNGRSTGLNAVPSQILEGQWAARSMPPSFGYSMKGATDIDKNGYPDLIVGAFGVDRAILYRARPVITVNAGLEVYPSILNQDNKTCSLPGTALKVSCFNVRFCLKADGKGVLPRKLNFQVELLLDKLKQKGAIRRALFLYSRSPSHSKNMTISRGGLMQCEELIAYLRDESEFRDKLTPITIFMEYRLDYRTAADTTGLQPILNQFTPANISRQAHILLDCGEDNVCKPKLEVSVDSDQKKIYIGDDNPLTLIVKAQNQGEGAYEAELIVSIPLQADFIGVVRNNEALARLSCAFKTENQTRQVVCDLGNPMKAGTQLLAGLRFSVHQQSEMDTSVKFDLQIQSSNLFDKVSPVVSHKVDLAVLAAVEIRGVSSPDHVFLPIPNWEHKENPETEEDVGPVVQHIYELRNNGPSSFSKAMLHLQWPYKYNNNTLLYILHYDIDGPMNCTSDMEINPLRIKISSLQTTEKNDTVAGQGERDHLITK
Sequence of Integrin alpha-V/beta-6 (P06756 891-1048 limits assumed): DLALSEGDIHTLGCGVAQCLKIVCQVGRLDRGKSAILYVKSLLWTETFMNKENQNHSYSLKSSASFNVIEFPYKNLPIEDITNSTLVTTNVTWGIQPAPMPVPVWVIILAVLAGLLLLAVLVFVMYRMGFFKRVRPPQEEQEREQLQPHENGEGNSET
Sequence of Integrin alpha-V/beta-6 (P18564 22-788 limits assumed): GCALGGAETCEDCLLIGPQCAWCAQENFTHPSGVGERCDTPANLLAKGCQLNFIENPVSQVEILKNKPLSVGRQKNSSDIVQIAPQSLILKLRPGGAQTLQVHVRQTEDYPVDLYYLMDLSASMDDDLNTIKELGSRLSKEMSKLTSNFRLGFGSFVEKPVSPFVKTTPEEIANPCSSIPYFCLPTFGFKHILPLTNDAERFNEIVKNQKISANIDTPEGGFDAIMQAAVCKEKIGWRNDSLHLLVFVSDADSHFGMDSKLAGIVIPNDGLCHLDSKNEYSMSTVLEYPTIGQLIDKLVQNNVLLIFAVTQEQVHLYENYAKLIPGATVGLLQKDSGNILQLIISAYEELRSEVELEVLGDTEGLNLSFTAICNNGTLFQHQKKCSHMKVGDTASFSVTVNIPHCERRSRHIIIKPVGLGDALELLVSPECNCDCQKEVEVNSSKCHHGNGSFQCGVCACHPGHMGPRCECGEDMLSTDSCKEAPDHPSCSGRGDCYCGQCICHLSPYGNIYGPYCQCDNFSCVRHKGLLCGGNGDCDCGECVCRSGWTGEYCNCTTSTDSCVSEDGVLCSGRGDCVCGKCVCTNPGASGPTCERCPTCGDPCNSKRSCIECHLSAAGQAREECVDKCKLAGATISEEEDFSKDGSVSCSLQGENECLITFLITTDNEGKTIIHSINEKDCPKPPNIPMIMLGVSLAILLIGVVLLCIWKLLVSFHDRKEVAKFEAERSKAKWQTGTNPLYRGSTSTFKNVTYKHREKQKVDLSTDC

[3] = Bioavailability in rat; format: ADME, organism-based; details: in vivo; procedure, shortened: as §1
[4] = Half life in rat; format: ADME, organism-based; details: in vivo; procedure, shortened: as §1
Rattus norvegicus [5] = experiment: AUC/dose(mg/kg) in orally dosed rat; format: ADME, organism-based, Plasma; details: in vivo, po; procedure, shortened: as §1
Rattus norvegicus [6] = experiment: AUC/dose(mg/kg) in iv dosed rat; format: ADME, organism-based, Plasma; details: in vivo; procedure, shortened: as §1
[7] = Cmax in rat; format: ADME, organism-based; details: in vivo; procedure, shortened: as §1
[8] = Clearance in rat; format: ADME, organism-based; details: in vivo; procedure, shortened: as §1
[9] = Bioavailability in dog; format: ADME, organism-based, Canis lupus familiaris; details: in vivo
[10] = Half life in dog; format: ADME, organism-based, Canis lupus familiaris; details: in vivo
[11] = Bioavailability in cynomonkey; format: ADME, organism-based, Macaca fascicularis; details: cynomolgus monkey, in vivo
[12] = Half life in cynomonkey; format: ADME, organism-based, Macaca fascicularis; details: cynomolgus monkey, in vivo

Sequence of Integrin alpha-V/beta-3 (P05106 27-788 limits assumed): as the sequence (P05106 27-788 limits assumed) above
Sequence of Integrin alpha-V/beta-3 (P06756 31-889 limits assumed): as the sequence (P06756 31-889 limits assumed) above
Sequence of Integrin alpha-V/beta-3 (P06756 891-1048 limits assumed): as the sequence (P06756 891-1048 limits assumed) above

| Compound | IC50 (Integrin alpha-V/beta-3) [nM] | Vd [1] [L/kg] | IC50 [2] [nM] | IC50 (Integrin alpha-V/beta-6) [nM] | bioavailability [3] [%] | half-life [4] [h] | AUC/dose (Rattus norvegicus [5]) [µg·h/mL] | AUC/dose (Rattus norvegicus [6]) [µg·h/mL] | Cmax [7] [ng/mL] | clearance [8] [mL/min/kg] | further results |
| --- | --- | --- | --- | --- | --- | --- | --- | --- | --- | --- | --- |
| COc1ccc(C(CC(=O)O)Cc2csc(CCCCNc3cc(N4CCSCC4)ccn3)n2)cn1 (configuration not stated) | 3.73 |  |  |  |  |  |  |  |  |  |  |
| COc1ccc(C(CC(=O)O)Cc2csc(CCCCNc3cc(N4CCCC4)ccn3)n2)cn1 (configuration not stated) | 3 |  |  |  |  |  |  |  |  |  |  |
| COc1ccc(C(CC(=O)O)Cc2csc(CCCc3ccc4c(n3)NCCC4)n2)cc1F (configuration not stated) | 2.17 | 1.29 | 405 | 3260 | 95 | 4.3 | 1.8 | 1.9 | 9100 | 9 |  |
| Cc1ccc(C(CC(=O)O)Cc2csc(CCCc3ccc4c(n3)NCCC4)n2)cc1 (configuration not stated) | 11.1 |  | 2000 | 5060 |  |  |  |  |  |  |  |
| O=C(O)CC(Cc1csc(CCCc2ccc3c(n2)NCCC3)n1)c1cccc(F)c1 (configuration not stated) | 2.8 |  | 559 | 1310 |  |  |  |  |  |  |  |
| Cc1nc2cc(C(CC(=O)O)Cc3csc(CCCc4ccc5c(n4)NCCC5)n3)ccc2s1 (configuration not stated) | 2.82 |  | 95.1 | > 10000 |  |  |  |  |  |  |  |
| O=C(O)C[C@H](Cc1csc(CCCc2ccc3c(n2)NCCC3)n1)c1ccc2c(c1)OCO2 |  |  |  |  |  |  |  |  |  |  | bioavailability [9]: 60%; half-life [10]: 13 h; bioavailability [11]: 64%; half-life [12]: 11.2 h |
| COc1ccc(C(CC(=O)O)Cc2csc(CCCCNc3cc(N4CCOCC4)ccn3)n2)cn1 (configuration not stated) | 3.54 |  |  |  |  |  |  |  |  |  |  |
| O=C(O)CC(Cc1csc(CCCc2ccc3c(n2)NCCC3)n1)c1ccc(Cl)cc1 (configuration not stated) | 3.81 |  | 636 | 2440 |  |  |  |  |  |  |  |
| O=C(O)CC(Cc1csc(CCCc2ccc3c(n2)NCCC3)n1)c1cnc(-c2ccccc2)s1 (configuration not stated) | 1.77 |  | 252 | 2670 |  |  |  |  |  |  |  |
| O=C(O)CC(Cc1csc(CCCc2ccc3c(n2)NCCC3)n1)c1cnc(-c2ccc(Cl)cc2)s1 (configuration not stated) | 2.09 |  | 559 | 4300 |  |  |  |  |  |  |  |
| O=C(O)CC(Cc1csc(CCCc2ccc3c(n2)NCCC3)n1)c1ccc(F)c(F)c1 (configuration not stated) | 3.49 |  | 484 | 2120 |  |  |  |  |  |  |  |
| O=C(O)CC(Cc1nc(CCCc2ccc3c(n2)NCCC3)no1)c1ccc2c(c1)OCO2 (racemic) |  | 0.733 |  |  | 95 | 1.4 | 1.5 | 1.6 | 12000 | 10.9 |  |

Continued, in another order:

| IC50 (Integrin alpha-V/beta-3) [nM] | Vd [1] [L/kg] | IC50 [2] [nM] | IC50 (Integrin alpha-V/beta-6) [nM] | bioavailability [3] [%] | half-life [4] [h] | AUC/dose (Rattus norvegicus [5]) [µg·h/mL] | AUC/dose (Rattus norvegicus [6]) [µg·h/mL] | Cmax [7] [ng/mL] | clearance [8] [mL/min/kg] | Compound | further results |
| --- | --- | --- | --- | --- | --- | --- | --- | --- | --- | --- | --- |
| 1.26 |  |  |  |  |  |  |  |  |  | O=C(O)C[C@H](Cc1csc(CCCCNc2cc(N3CCCC3)ccn2)n1)c1ccc2c(c1)OCO2 |  |
| 1.7 |  |  |  |  |  |  |  |  |  | O=C(O)C[C@H](Cc1csc(CCCCNc2cc(N3CCSCC3)ccn2)n1)c1ccc2c(c1)OCO2 |  |
| 1.54 | 2.04 | 350 | 1740 | 98 | 6.1 | 2.2 | 2.2 | 6100 | 7.3 | COc1cc(OC)cc(C(CC(=O)O)Cc2csc(CCCc3ccc4c(n3)NCCC4)n2)c1 (configuration not stated) |  |
| 1.23 | 2.95 |  | 1320 | > 100 | 6.3 | 1.6 | 1.4 | 6600 | 12.3 | COc1ccc(C(CC(=O)O)Cc2csc(CCCc3ccc4c(n3)NCCC4)n2)cn1 (configuration not stated) |  |
| 0.61 |  |  |  |  |  |  |  |  |  | CN1CCNc2nc(CCCc3nc(CC(CC(=O)O)c4ccc5c(c4)OCO5)cs3)ccc21 (configuration not stated) |  |
| 1.2 | 2.68 |  | 841 | 90 | 7.1 | 1.7 | 1.9 | 3000 | 8.7 | COCc1ncc(C(CC(=O)O)Cc2csc(CCCc3ccc4c(n3)NCCC4)n2)s1 (configuration not stated) |  |
| 1.24 |  |  |  |  |  |  |  |  |  | COc1ccc(C(CC(=O)O)Cc2csc(CCCc3ccc4c(n3)NCCN4C)n2)cn1 (configuration not stated) |  |
| 1.18 | 0.897 | 263 | 2390 | > 100 | 7 | 6.8 | 5.2 | 19600 | 3.3 | O=C(O)CC(Cc1csc(CCCc2ccc3c(n2)NCCC3)n1)c1ccc2c(c1)OCO2 (configuration not stated) |  |
| 1.22 | 1.02 |  | 313 | > 100 | 3.4 | 2.5 | 2.4 | 22000 | 6.8 | O=C(O)CC(Cc1csc(CCCc2ccc3c(n2)NCCC3)n1)c1cnc(C2CC2)s1 (configuration not stated) |  |
| 1.56 |  |  |  |  |  |  |  |  |  | O=C(O)C[C@H](Cc1csc(CCCCNc2cc(N3CCOCC3)ccn2)n1)c1ccc2c(c1)OCO2 |  |
